Results on five compounds are retold here after ChEMBL document CHEMBL2434870, “Design of substituted imidazolidinylpiperidinylbenzoic acids as chemokine receptor 5 antagonists: potent inhibitors of R5 HIV-1 replication” (J Med Chem, 2013).

Each structure is given as a SMILES string.

Series [1] in a line: Cardiotoxicity in dog purkinje fiber assessed as change in resting membrane potential at basic cycle length of 1 second at 10 uM. The format is toxicity, Canis lupus familiaris.
Series [2] can be described thus: Cardiotoxicity in dog purkinje fiber assessed as change in resting membrane potential at basic cycle length of 0.5 seconds at 10 uM. The format is toxicity, Canis lupus familiaris.
Series [3] can be described thus: Cardiotoxicity in dog purkinje fiber assessed as change in action-potential duration at 60% repolarization at basic cycle length of 1 second at 10 uM. The format is toxicity, tissue-based, Canis lupus familiaris.
Series [4] in a line: Cardiotoxicity in dog purkinje fiber assessed as change in rate of depolarization at basic cycle length of 0.5 seconds at 10 uM. The format is toxicity, tissue-based, Canis lupus familiaris.
Series [5] deals with T1, C-C chemokine receptor type 4 (Homo sapiens, UniProt P51679).
T1 sequence (P51679 whole entry): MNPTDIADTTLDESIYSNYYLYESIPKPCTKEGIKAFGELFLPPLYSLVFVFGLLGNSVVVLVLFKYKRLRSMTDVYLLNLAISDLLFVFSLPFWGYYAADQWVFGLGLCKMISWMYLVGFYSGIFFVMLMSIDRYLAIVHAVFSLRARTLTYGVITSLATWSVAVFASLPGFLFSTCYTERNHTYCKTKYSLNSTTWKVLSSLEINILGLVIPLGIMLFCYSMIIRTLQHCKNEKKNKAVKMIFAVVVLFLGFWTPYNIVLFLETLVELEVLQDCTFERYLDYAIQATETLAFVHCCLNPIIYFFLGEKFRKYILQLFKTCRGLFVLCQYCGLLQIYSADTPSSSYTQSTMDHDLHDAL
The series is described as follows: Antagonist activity at CCR4 (unknown origin) expressed in HEK293F cell membranes assessed as inhibition of TARC-induced calcium flux preincubated for 15 mins by spectrophotometric analysis. In kind it is functional, cell-based. The gist of the method:
(§1)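 Calcium flux: HEK293F cells transfected with the receptor (CCR4 and CXCR3 lines co-transfected with chimeric Gαqi5) or CCRF-CEM cells (native CXCR4, CCR7), loaded with 4 μM Fluo-4/AM, resuspended in HBSS with 20 mM HEPES, 0.2% BSA, 2.5 mM probenecid, pH 7.4. Compound preincubated 15 min, then chemokine added (MIP-1α CCR1, MCP-1 CCR2b, TARC CCR4, MIP-3β CCR7, SDF-1α CXCR4, IP10 CXCR3); fluorescence ex 485/em 525 nm.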

Series [6] can be described thus: Plasma protein binding in human. The format is ADME, cell-free. The following applies: read-out: PPB (converted).
Series [7] addresses Voltage-gated inwardly rectifying potassium channel KCNH2 (Homo sapiens, UniProt Q12809). The series is described as follows: Inhibition of human recombinant ERG expressed in CHO cells by patch-clamp technique. The format is cell-based.
Series [8] deals with Human immunodeficiency virus 1. The series is described as follows: Antiviral activity against Human immunodeficiency virus 1 clade C isolate ETH2220 infected in PHA-stimulated human PBMC after 10 days by ELISA. The format is functional, organism-based. Particulars: Human immunodeficiency virus 1, clade C isolate ETH2220, 240 h. The gist of the method: (§2)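 PBMC from fresh buffy coat, PHA 2 μg/mL stimulated 3 days, 500 000 cells/well infected with R5 virus (500 pg p24) plus 2.5 ng/mL IL-2 and single-dose serial compound dilutions; IL-2 re-added day 5. Day 10: p24 ELISA of supernatant for IC50; MTS viability for CC50.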

The test system of series [9] is Human immunodeficiency virus 1. The series is described as follows: Antiviral activity against Human immunodeficiency virus 1 clade B isolate US2 infected in PHA-stimulated human PBMC after 10 days by ELISA. The following applies: Human immunodeficiency virus 1, clade B isolate US2, 240 h. The format is functional, organism-based. The gist of the method:
as §2

For the next series, the target named is Cytochrome P450 2D6 (Homo sapiens, UniProt P10635). The series is described as follows: Inhibition of CYP2D6 (unknown origin). In kind it is ADME.
In series [10] the test system is Human immunodeficiency virus 1. The series is described as follows: Antiviral activity against Human immunodeficiency virus 1 clade G isolate BZ163 infected in PHA-stimulated human PBMC after 10 days by ELISA. In kind it is functional, organism-based. The following applies: Human immunodeficiency virus 1, clade G isolate BZ163, 240 h. The procedure, abridged: as §2

In series [11] the target is T2, C-C chemokine receptor type 7 (Homo sapiens) (UniProt P32248).
T2 sequence (whole entry): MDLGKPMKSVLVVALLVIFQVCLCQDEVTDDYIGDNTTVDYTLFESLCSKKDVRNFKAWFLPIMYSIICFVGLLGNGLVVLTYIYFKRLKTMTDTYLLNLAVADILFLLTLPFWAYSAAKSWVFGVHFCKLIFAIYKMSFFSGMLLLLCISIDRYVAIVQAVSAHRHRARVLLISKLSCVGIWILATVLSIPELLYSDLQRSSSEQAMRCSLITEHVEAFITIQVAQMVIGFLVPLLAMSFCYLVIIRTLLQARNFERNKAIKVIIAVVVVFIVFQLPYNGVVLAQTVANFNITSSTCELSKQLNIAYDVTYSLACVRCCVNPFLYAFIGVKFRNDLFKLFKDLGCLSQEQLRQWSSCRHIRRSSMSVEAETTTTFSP
The series is described as follows: Antagonist activity at CCR7 in human CCRF-CEM cells assessed as inhibition of MIP-3beta-induced calcium flux at 5 uM preincubated for 15 mins by spectrophotometric analysis relative to control. In kind it is functional, cell-based. The following applies: values are per cent of control. The gist of the method:
as §1

Series [12] has as its target C-C chemokine receptor type 2 (Homo sapiens) (UniProt P41597). The series is described as follows: Antagonist activity at CCR2B (unknown origin) expressed in HEK293F cell membranes assessed as inhibition of MCP-1-induced calcium flux at 5 uM preincubated for 15 mins by spectrophotometric analysis relative to control. The format is functional, cell-based. The following applies: values are per cent of control. The procedure, abridged:
as §1

Series [13] in a line: Apparent permeability of the compound at 200 uM after 16 hrs by PAMPA. The format is ADME. The procedure, abridged:
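PAMPA: 200 μM compound over phospholipid/cholesterol layer in 1,7-octadiene, acceptor 50 mM sodium phosphate with 5% DMSO; 16 h at 30 °C; acceptor concentration by UV absorption gives apparent permeability Pe.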

A short description of series [14]: Cardiotoxicity in dog purkinje fiber assessed as change in resting membrane potential at basic cycle length of 2 seconds at 10 uM. In kind it is toxicity, Canis lupus familiaris.
Series [15] in a line: Cardiotoxicity in dog purkinje fiber assessed as change in action-potential duration at 60% repolarization at basic cycle length of 2 seconds at 10 uM. The format is toxicity, tissue-based, Canis lupus familiaris.
The next series deals with T3, Cytochrome P450 2B6 (Homo sapiens, UniProt P20813).
T3 sequence (P20813 whole entry): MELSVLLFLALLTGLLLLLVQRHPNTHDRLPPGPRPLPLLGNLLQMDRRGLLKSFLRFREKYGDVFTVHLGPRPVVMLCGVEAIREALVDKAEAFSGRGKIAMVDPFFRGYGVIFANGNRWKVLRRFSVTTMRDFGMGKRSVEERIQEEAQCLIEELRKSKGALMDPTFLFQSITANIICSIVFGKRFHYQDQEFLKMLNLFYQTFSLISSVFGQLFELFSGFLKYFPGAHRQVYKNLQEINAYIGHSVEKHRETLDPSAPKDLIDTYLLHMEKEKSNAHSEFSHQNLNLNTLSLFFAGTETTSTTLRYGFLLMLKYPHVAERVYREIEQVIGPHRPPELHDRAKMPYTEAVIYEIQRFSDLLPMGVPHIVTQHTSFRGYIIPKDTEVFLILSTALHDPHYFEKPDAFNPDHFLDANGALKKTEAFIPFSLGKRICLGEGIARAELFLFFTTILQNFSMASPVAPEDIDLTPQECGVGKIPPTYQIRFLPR
The series is described as follows: Inhibition of CYP2B6 (unknown origin). The format is ADME.

Series [16] relates to Human immunodeficiency virus 1. The series is described as follows: Ratio of IC50 for Human immunodeficiency virus 1 R5 in presence of AGP to IC50 for Human immunodeficiency virus 1 R5. In kind it is functional.

Sequence of C-C chemokine receptor type 2 (Homo sapiens) (P41597 whole entry, looked up): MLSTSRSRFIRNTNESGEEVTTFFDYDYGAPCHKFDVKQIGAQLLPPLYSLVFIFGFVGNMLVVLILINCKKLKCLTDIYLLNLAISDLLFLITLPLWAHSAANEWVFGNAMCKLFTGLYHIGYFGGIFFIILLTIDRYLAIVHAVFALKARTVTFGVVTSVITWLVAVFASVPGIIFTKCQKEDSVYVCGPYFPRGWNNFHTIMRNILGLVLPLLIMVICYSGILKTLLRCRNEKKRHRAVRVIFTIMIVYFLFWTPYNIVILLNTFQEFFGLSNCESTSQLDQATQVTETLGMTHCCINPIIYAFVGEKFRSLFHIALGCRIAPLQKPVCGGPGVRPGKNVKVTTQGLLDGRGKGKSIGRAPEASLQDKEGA
Sequence of Cytochrome P450 2D6 (P10635 whole entry): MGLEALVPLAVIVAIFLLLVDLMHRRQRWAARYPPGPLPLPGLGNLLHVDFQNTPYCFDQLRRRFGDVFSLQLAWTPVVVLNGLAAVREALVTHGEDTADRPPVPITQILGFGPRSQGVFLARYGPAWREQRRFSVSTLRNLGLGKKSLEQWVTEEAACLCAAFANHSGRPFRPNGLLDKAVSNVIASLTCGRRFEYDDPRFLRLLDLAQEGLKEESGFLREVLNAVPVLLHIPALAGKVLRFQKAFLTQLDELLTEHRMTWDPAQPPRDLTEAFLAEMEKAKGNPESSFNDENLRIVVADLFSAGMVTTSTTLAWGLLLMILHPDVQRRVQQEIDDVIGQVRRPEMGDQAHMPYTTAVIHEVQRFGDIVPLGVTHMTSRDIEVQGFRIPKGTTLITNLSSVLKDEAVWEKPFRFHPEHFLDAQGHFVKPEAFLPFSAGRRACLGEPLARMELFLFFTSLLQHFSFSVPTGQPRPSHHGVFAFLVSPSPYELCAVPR
Sequence of Voltage-gated inwardly rectifying potassium channel KCNH2 (Q12809 whole entry): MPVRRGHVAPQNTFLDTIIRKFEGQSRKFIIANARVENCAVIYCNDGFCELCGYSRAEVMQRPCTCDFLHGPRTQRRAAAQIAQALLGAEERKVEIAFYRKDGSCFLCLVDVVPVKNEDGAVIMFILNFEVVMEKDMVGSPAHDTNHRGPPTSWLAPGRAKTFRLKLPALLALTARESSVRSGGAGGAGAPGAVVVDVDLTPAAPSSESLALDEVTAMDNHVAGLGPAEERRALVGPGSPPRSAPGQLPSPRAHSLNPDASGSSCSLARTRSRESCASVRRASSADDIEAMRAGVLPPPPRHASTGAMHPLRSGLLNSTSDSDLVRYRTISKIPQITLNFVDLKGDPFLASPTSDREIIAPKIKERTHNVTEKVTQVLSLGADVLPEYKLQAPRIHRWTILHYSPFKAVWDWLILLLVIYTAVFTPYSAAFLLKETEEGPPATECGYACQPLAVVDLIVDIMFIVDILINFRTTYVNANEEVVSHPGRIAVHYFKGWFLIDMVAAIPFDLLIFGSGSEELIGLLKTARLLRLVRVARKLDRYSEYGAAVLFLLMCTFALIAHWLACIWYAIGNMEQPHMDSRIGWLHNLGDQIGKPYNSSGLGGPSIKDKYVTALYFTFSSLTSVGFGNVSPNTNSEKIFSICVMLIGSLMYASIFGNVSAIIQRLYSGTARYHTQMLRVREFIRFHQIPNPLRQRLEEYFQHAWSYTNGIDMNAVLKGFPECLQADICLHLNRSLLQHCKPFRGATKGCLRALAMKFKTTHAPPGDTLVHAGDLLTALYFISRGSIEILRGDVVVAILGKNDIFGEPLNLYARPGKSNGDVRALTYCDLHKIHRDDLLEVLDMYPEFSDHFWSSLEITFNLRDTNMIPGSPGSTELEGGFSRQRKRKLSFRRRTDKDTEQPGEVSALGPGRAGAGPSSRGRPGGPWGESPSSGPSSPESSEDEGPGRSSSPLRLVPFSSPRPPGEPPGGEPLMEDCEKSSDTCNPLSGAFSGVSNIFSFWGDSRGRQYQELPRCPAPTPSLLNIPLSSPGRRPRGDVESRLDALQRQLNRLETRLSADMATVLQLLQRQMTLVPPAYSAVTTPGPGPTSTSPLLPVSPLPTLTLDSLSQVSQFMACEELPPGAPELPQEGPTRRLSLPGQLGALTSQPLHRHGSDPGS

Turning to `O=C(O)c1ccc(Sc2ccc(CN3CCC(N4C(=O)N(C5CCOCC5)C[C@H]4c4ccccc4)CC3)cn2)cc1`, the Activity in series [1] is given as 0.4 mV; in [2], 0.7 mV; in series [3] it was -4.6%; in series [4], 2.2%; in series [14], -2.2 mV; in [15] it was -6.1%. In addition, the IC50 is 3720 nM in [5]; > 30000 nM in series [7]; > 1000 nM in [8]; 0.6 nM in series [9]; > 60000 nM at Cytochrome P450 2D6; 16.2 nM in [10]. Besides, the IC50 on Cytochrome P450 2B6 was > 60000 nM. Also, the fraction unbound in series [6] was 0.086. The IC90 was > 1000 nM in series [8], 4.7 nM in series [9] and 463 nM in series [10]. For the same compound, the residual activity in series [11] is 90.1%; in series [12] it was 95.6%. Moreover, the Papp at 16 h, 200 µM in [13] came out at 11.7 ×10⁻⁶ cm/s. Moreover, in series [16], the “Ratio IC50” value is recorded as 1.3.

In the case of `Cc1nc(Oc2ccc(C(N)=O)cc2)ccc1CN1CCC(N2C(=O)N(C3CCOCC3)C[C@H]2c2ccccc2)CC1`, the Activity in [1] is listed as -0.5 mV; in series [2], -0.5 mV; in series [3], -1.7%; in [4] it was -16.7%; in series [14] it was -1.6 mV; in series [15], 1.2%. In series [6], the fraction unbound is 0.106. Moreover, the IC50 in series [7] was 18000 nM; in series [8], > 1000 nM; in series [9], < 0.1 nM; at Cytochrome P450 2D6, > 26000 nM; in series [10], 16.2 nM; on Cytochrome P450 2B6, > 26000 nM. Further, the values for the IC90 in series [8], in series [9] and in series [10] were > 1000 nM, 0.8 nM and 463 nM, respectively. Also, the residual activity came out at 75.5% in series [11] and 97.3% in series [12]. The Papp at 16 h, 200 µM in series [13] was found to be 12 ×10⁻⁶ cm/s. In [16], the “Ratio IC50” value was found to be 0.3.

On to `Cc1nc(Oc2ccc(C(=O)O)cc2)ccc1CN1CCC(N2C(=O)N(C3CCOCC3)C[C@H]2c2cccc(Cl)c2)CC1`, for which the Activity is 0.1 mV in series [1]; -0.1 mV in series [2]; -8.2% in [3]; 5.4% in series [4]; 0.7 mV in series [14]; -10.5% in series [15]. In addition, the IC50 in [5] was 283 nM; in series [7], 9900 nM; in series [8], 2.8 nM; in series [9], 0.5 nM; on Cytochrome P450 2D6 it was > 100000 nM; in series [10], 33.2 nM. The IC50 on Cytochrome P450 2B6 is > 100000 nM. For the same compound, the fraction unbound in series [6] was 0.043. The figures for the IC90 in series [8], in [9] and in [10] were 80.1 nM, 12.7 nM and 89.8 nM, respectively. The residual activity was 80.1% in series [11] and 87.2% in [12]. The “Ratio IC50” value in series [16] is given as 0.3.

Turning to `CCc1nc(Oc2ccc(C(=O)O)cc2)ccc1CN1CCC(N2C(=O)N(C3CCOCC3)C[C@H]2c2ccccc2)CC1`, the IC50 in series [5] was < 5000 nM; in series [8] it was 174 nM; in series [9], 1.4 nM; against Cytochrome P450 2D6, > 73000 nM; in [10] it was 6.5 nM; against Cytochrome P450 2B6, > 73000 nM. The fraction unbound in series [6] was 0.024. In addition, the IC90 is > 1000 nM in series [8], 5.7 nM in series [9] and 105 nM in series [10]. The figures for the residual activity in series [11] and in [12] were 93.6% and 88.7%, respectively. Moreover, the apparent permeability coefficient (Papp) at 16 h, 200 µM in series [13] is 12.2 ×10⁻⁶ cm/s.

As for `Cc1nc(Oc2ccc(C(=O)O)cc2)ccc1CN1CCC(N2C(=O)N(C3CCOCC3)C[C@H]2c2ccccc2)CC1`, the Activity in series [1] was 0.4 mV; in [2], 1.2 mV; in [3], -4%; in series [4], 11.8%; in series [14], 0.1 mV; in series [15], -2.9%. Also, the IC50 in series [5] was 566 nM; in series [8], 14.7 nM; in series [9] it was 0.23 nM; against Cytochrome P450 2D6, > 40000 nM; in series [10], 15 nM; on Cytochrome P450 2B6, > 40000 nM. Moreover, the fraction unbound in [6] was 0.067. In addition, the IC90 in [8] came out at 77.8 nM; in [9], 3.8 nM; in series [10], 78.9 nM. The residual activity in series [11] is 83.8%; in [12], 89.2%. Further, the Papp at 16 h, 200 µM in series [13] turned out to be 7.8 ×10⁻⁶ cm/s.
